# PMC4448975 (Pharmacology Research & Perspectives, 2015)
# Assays:
# human ADA2 = molecular target: T1, human ADA2 (Homo sapiens, UniProt Q9NZK5); test: Deamination of substrates in ADA2-expressing HEK293 cells; type: biochemical; conditions: compared with Mock cells; substance = substrate
# T1 sequence (Q9NZK5 30-511): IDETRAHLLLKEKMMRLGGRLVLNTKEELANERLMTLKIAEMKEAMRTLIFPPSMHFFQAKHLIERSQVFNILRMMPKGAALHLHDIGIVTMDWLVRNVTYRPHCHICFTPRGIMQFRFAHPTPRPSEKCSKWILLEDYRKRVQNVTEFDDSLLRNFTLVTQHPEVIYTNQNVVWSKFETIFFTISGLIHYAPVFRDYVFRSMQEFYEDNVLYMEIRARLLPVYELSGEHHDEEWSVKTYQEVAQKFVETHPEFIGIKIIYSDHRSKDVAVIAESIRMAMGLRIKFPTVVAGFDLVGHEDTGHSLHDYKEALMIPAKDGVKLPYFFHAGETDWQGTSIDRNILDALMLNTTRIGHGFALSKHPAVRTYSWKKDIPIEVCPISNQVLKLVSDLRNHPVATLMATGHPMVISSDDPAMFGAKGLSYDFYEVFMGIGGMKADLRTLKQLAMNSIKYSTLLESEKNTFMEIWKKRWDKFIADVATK
# Jurkat cells = test: Cell viability; type: cell-based, human; conditions: 24 h, MTT
# How it was run: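 Jurkat cells kept in RPMI-1640 with 10% FBS, penicillin–streptomycin, NaHCO3 and glutamine at 37°C, 5% CO2. Cells were seeded at 1 × 10^4 per well. […] Viability was read by MTT kit. Mean ± SD of three independent determinations; ANOVA with Dunnett's test.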
# [1] = molecular target: T2, ADA in mouse erythrocytes (Mus musculus, UniProt P03958); test: Inhibition of ADA-catalyzed deamination in mouse erythrocytes; type: biochemical; conditions: for inhibition at 100 µM: read-out: inhibition of the enzyme activity (deamination of cordycepin)
# T2 sequence (P03958 1-352): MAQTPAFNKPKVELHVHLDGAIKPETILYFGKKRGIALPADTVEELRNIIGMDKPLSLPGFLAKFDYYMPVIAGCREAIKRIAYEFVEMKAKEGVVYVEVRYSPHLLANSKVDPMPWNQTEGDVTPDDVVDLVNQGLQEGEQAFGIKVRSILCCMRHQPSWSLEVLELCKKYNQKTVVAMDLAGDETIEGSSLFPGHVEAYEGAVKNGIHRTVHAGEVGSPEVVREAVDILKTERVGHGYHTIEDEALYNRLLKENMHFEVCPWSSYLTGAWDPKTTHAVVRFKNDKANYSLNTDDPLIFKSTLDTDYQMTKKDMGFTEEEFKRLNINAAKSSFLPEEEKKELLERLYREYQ
# [2] = molecular target: T3, ADA in human erythrocytes (Homo sapiens, UniProt P00813); test: Inhibition of ADA-catalyzed deamination of cordycepin in human erythrocytes; type: biochemical
# T3 sequence (P00813 1-363): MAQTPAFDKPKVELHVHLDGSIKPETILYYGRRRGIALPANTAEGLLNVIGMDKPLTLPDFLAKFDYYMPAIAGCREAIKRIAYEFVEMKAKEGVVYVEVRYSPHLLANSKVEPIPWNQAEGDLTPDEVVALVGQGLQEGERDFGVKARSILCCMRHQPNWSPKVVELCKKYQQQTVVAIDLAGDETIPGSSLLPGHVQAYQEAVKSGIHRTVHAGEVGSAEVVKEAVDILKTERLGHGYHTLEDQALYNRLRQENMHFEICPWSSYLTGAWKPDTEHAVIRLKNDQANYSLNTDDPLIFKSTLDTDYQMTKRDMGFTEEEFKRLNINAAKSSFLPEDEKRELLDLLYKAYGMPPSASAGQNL
# How it was run: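 Human erythrocytes were incubated with cordycepin in 400 mmol/L sodium acetate buffer, pH 5.8, at 37°C after a 3 min preincubation. Inhibitors were present and cordycepin concentrations were varied. Reactions were stopped with acetonitrile and centrifuged. 3′-Deoxyinosine was quantified by reversed-phase HPLC (6% acetonitrile, 1.0 mL/min, 260 nm). Inhibition type and Ki were derived from Dixon plots.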
# [3] = molecular target: T4, ADA1 in Jurkat cell homogenates (Homo sapiens, UniProt P00813); test: Inhibition of cordycepin deamination in Jurkat cell homogenates; type: biochemical; conditions: substrate 100 μmol/L, inhibitor 50 μmol/L
# T4 sequence (P00813 1-363): T3 sequence (P00813 1-363)
smiles,measurement,setting,value
Nc1ncnc2c1ncn2[C@H]1C[C@H](O)[C@@H](CO)O1 [2′-deoxyadenosine],deamination activity toward the substrate in ADA2-expressing HEK293 cells,human ADA2,comparable to those in Mock cells
"Nc1ncnc2c1ncn2[C@@H]1O[C@H](CO)C[C@H]1O [Cordycepin, 3′-deoxyadenosine]",cell viability of the Jurkat cells,Jurkat cells; cordycepin alone,concentration-dependently decreased the cell viability
"C[C@@H]1O[C@@H](O[C@H]2[C@H](Oc3cc(O)c4c(c3)O[C@H](c3ccc(O)cc3)CC4=O)O[C@H](CO)[C@@H](O)[C@@H]2O)[C@H](O)[C@H](O)[C@H]1O [Naringin, naringin]",Ki,"[1]; mouse erythrocytes, substrate 2′-deoxyadenosine, Dixon plot",197 µM
same,Ki,"[1]; mouse erythrocytes, substrate adenosine, Dixon plot",371 ± 10.1 µM
same,Ki,"[1]; mouse erythrocytes, substrate cordycepin, Dixon plot",58.8 ± 0.7 µM
same,inhibition of cordycepin deamination in the erythrocytes (in words),"[1]; erythrocytes, 100 μmol/L cordycepin, 100 μmol/L inhibitor, 37°C (Fig.4)",moderately inhibited
same,inhibition pattern against the cordycepin deamination,"[1]; mouse erythrocytes, Dixon plot",competitive
same,inhibition at 100 µM,[1],20%
same,Ki,[2],168 ± 22.4 µM
same,inhibition pattern against the cordycepin deamination,"[2]; human erythrocytes, Dixon plot",competitively
same,inhibition of deamination of cordycepin in Jurkat cell homogenates,[3],moderately
OC[C@H]1O[C@@H](n2cnc3c2NC=NC[C@H]3O)C[C@@H]1O [Pentostatin],effect on the cytotoxic effect of cordycepin,Jurkat cells; Jurkat cells cotreated with cordycepin and 50 μmol/L inhibitor,stronger cytotoxicity
Nc1ncnc2c1ncn2[C@@H]1O[C@H](CO)[C@@H](O)[C@H]1O [adenosine],deamination activity toward the substrate in ADA2-expressing HEK293 cells,human ADA2,comparable to those in Mock cells
O=c1c(O)c(-c2ccc(O)cc2)oc2cc(O)cc(O)c12 [kaempferol],inhibition at 100 µM,[1],0 to 10%
O=c1c(O)c(-c2cc(O)c(O)c(O)c2)oc2cc(O)cc(O)c12 [myricetin],inhibition at 100 µM,[1],0 to 10%
O=C1C[C@@H](c2ccc(O)cc2)Oc2cc(O)cc(O)c21 [naringenin],inhibition at 100 µM,[1],0 to 10%
O=c1c(O)c(-c2ccc(O)c(O)c2)oc2cc(O)cc(O)c12 [quercetin],inhibition at 100 µM,[1],0 to 10%
